Measured values from ChEMBL document CHEMBL3045047, “Phytochemistry and nematicidal activity of the essential oils from 8 Greek Lamiaceae aromatic plants and 13 terpene components” (J Agric Food Chem, 2010).
≈ marks a conversion by molar mass, not a printed value.

Assays:
Format in all cases: functional, organism-based
[1] = test system: Meloidogyne incognita; assay: Nematicidal activity against Meloidogyne incognita J2 (root-knot nematode) larvae immersed in compound solution for 48 hr assessed as reduction in larval motility
How it was run: (§1)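 J2 hatched at 28 °C in modified Baermann funnels from eggs extracted from roots with sodium hypochlorite. Ethanol stocks were diluted in water with Tween-20 (final ethanol ≤1%, Tween-20 ≤0.3% v/v), with water and solvent controls. Fifteen J2 per well, covered, dark, 28 °C. Motile/immotile scored microscopically. Control-corrected (Schneider-Orelli), six replicates, run twice. EC50 from log-logistic regression.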

[2] = test system: Meloidogyne incognita; assay: Nematicidal activity against Meloidogyne incognita J2 (root-knot nematode) larvae immersed in compound solution for 96 hr assessed as reduction in larval motility; how it was run: as §1
[3] = test system: Meloidogyne incognita; assay: Nematicidal activity against Meloidogyne incognita J2 (root-knot nematode) larvae immersed in compound solution for 24 hr assessed as reduction in larval motility; how it was run: as §1
[4] = test system: Meloidogyne javanica; assay: Nematicidal activity against Meloidogyne javanica J2 (root-knot nematode) larvae immersed in compound solution for 48 hr assessed as reduction in larval motility

Compound	EC50 [1]	EC50 [2]	EC50 [3]	EC50 [4]
CC(C)=C1CC[C@@H](C)CC1=O [PULEGONE]	< 117 µg/mL	< 117 µg/mL	150 µg/mL (≈ 985 µM)	0.205 uL/ml
Cc1ccc(C(C)C)cc1 [P-CYMENE]	> 1720 µg/mL	> 1720 µg/mL	> 1720 µg/mL	
C=C(C)[C@H]1CC=C(C)CC1 [D-LIMONENE]	> 1680 µg/mL	> 1680 µg/mL	> 1680 µg/mL	
Cc1ccc(C(C)C)cc1O [CARVACROL]	176 µg/mL (≈ 1170 µM)	117 µg/mL (≈ 779 µM)	264 µg/mL (≈ 1760 µM)	0.128 uL/ml
CC1=CCC(O)(C(C)C)CC1 (stereo unspecified) [TERPINEOL]	290 µg/mL (≈ 1880 µM)	168 µg/mL (≈ 1090 µM)	392 µg/mL (≈ 2540 µM)	
C=CC(C)(O)CCC=C(C)C (stereo unspecified) [LINALOOL]	707 µg/mL (≈ 4580 µM)	284 µg/mL (≈ 1840 µM)	862 µg/mL (≈ 5590 µM)	
C=C1CC/C=C(\C)CC[C@@H]2[C@@H]1CC2(C)C [BETA-CARYOPHYLLENE]	433 µg/mL (≈ 2120 µM)	307 µg/mL (≈ 1500 µM)	> 1800 µg/mL	
CC12CCC(CC1)C(C)(C)O2 [EUCALYPTOL]	> 1840 µg/mL	1600 µg/mL (≈ 10400 µM)	> 1840 µg/mL	
CC(C)=CCC/C(C)=C/CO [GERANIOL]	158 µg/mL (≈ 1020 µM)	105 µg/mL (≈ 681 µM)	237 µg/mL (≈ 1540 µM)	
Cc1ccc(C(C)C)c(O)c1 [THYMOL]	280 µg/mL (≈ 1860 µM)	160 µg/mL (≈ 1070 µM)	390 µg/mL (≈ 2600 µM)	
C=C(C)[C@@H]1CC=C(C)C(=O)C1 [L-CARVONE]	< 120 µg/mL	< 120 µg/mL	115 µg/mL (≈ 766 µM)	
C=CCc1ccc(O)c(OC)c1 [EUGENOL]	192 µg/mL (≈ 1170 µM)	< 133 µg/mL	256 µg/mL (≈ 1560 µM)	
C/C=C/c1ccc(OC)cc1 [ANETHOLE]	140 µg/mL (≈ 945 µM)	124 µg/mL (≈ 837 µM)	170 µg/mL (≈ 1150 µM)	
